For 2 compounds, Activity and IC50 results are on record in ChEMBL document CHEMBL4118021, “Studies of TAK1-centered polypharmacology with novel covalent TAK1 inhibitors” (Bioorg Med Chem, 2017).

Each structure is given as a SMILES string. The source made the active and inactive calls. The calls are words filed in the database; no cut-off is given here.

Assay [1] addresses Protein arginine N-methyltransferase 5 (Homo sapiens) (UniProt O14744). In words: Binding affinity to PRMT5 in human NCI-H23 cells at 1 uM by mass spectrometry based pull down assay. The format is cell-based.
In assay [2] the target is Membrane-associated progesterone receptor component 1 (Homo sapiens) (UniProt O00264). In words: Binding affinity to PGRMC1 in human NCI-H358 cells at 1 uM by mass spectrometry based pull down assay. The format is cell-based.
Assay [3] has as its target Heterogeneous nuclear ribonucleoproteins A2/B1 (Homo sapiens) (UniProt P22626). In words: Binding affinity to HNRNPA2B1 in human NCI-H23 cells at 1 uM by mass spectrometry based pull down assay. The format is cell-based.
Assay [4] deals with Protein phosphatase 1G (Homo sapiens) (UniProt O15355). In words: Binding affinity to PPM1G in human NCI-H23 cells at 1 uM by mass spectrometry based pull down assay. Type of assay: cell-based.
The target of assay [5] is T1, Mitogen-activated protein kinase kinase kinase 7 (Homo sapiens, UniProt O43318).
T1 sequence (O43318 whole entry): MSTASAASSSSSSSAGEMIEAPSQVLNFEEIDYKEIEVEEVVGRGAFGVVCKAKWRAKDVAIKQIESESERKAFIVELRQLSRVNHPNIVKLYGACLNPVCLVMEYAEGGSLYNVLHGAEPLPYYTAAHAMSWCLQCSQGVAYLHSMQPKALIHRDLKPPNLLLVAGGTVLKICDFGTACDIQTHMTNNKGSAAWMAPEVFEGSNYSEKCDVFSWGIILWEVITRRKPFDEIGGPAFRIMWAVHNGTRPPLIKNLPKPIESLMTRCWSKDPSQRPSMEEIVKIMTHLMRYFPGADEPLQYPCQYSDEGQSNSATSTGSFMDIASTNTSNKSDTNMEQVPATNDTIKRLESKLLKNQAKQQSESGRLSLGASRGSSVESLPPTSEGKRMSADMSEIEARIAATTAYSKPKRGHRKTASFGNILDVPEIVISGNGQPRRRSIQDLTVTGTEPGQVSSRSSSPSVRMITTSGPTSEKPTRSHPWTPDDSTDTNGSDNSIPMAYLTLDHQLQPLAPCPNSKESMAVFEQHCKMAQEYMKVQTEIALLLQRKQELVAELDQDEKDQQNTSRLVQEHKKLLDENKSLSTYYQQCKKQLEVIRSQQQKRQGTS
In words: Inhibition of TAK1 (unknown origin) after 60 mins by biochemical assay.

In assay [6] the target is T2, Mitogen-activated protein kinase kinase kinase 7 (Homo sapiens) (UniProt O43318).
T2 sequence (whole entry): T1 sequence (O43318 whole entry)
In words: Binding affinity to MAP3K7 in human NCI-H358 cells at 1 uM by mass spectrometry based pull down assay. Type of assay: cell-based.

For assay [7], the target named is T3, Serine/threonine-protein kinase D2 (Homo sapiens) (UniProt Q9BZL6).
T3 sequence (whole entry): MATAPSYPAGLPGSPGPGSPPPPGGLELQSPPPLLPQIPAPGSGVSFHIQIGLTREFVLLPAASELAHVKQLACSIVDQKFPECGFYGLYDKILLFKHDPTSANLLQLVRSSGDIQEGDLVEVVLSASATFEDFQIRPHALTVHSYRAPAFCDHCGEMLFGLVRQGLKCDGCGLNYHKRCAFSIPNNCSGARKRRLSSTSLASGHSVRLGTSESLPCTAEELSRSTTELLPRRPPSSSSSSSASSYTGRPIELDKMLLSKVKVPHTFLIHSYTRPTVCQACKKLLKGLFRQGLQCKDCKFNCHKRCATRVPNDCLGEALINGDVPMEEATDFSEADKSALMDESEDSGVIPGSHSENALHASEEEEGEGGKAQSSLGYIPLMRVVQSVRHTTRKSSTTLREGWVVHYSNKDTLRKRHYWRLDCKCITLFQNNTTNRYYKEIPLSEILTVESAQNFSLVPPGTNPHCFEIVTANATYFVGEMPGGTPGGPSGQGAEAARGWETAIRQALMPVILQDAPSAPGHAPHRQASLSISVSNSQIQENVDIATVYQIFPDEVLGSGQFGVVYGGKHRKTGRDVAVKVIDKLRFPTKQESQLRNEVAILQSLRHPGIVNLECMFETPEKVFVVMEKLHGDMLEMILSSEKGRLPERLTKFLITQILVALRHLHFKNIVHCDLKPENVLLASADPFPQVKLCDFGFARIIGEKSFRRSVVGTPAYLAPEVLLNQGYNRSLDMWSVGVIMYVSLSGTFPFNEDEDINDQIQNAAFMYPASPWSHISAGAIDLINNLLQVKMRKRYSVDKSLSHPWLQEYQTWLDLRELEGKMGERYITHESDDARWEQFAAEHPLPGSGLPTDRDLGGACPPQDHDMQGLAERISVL
In words: Binding affinity to PRKD2 in human NCI-H358 cells at 1 uM by mass spectrometry based pull down assay. Type of assay: cell-based.

Assay [8] concerns the target Y-box-binding protein 3 (Homo sapiens) (UniProt P16989). Nature of the assay: Binding affinity to YBX3 in human NCI-H23 cells at 1 uM by mass spectrometry based pull down assay. Type of assay: cell-based.
Assay [9] concerns the target 80S Ribosome (Homo sapiens) (UniProt P08865+P42677+P62753+P15880+P23396+P61247+P62701+P22090+P46782+P62081+P62241+P46781+P46783+P62280+P25398+P62277+P62263+P62841+P62244+P62249+P08708+P62269+P39019+P60866+P63220+P62266+P62847+P62851+P62854+P62979+P62857+P62273+P62861+P39023+P36578+P46777+Q02878+P18124+P62424+P62917+P32969+P27635+P62906+P62913+P30050+P26373+P40429+P50914+P61313+P18621+Q07020+Q02543+P84098+P46778+P35268+P62829+P62750+P83731+P61254+P61353+P46776+P46779+P47914+P62888+P62899+P62910+P49207+P42766+P18077+Q9Y3U8+P83881+P61927+P61513+P63173+P62891+P62945+P05388+P05386). In words: Binding affinity to RPL26 in human NCI-H23 cells at 1 uM by mass spectrometry based pull down assay. The format is cell-based.

The target of assay [10] is E3 ubiquitin-protein ligase UBR4 (Homo sapiens) (UniProt Q5T4S7). In words: Binding affinity to UBR4 in human NCI-H23 cells at 1 uM by mass spectrometry based pull down assay. Type of assay: cell-based.
Assay [11] concerns the target Protein arginine N-methyltransferase 5 (Homo sapiens) (UniProt O14744). In words: Binding affinity to PRMT5 in human NCI-H358 cells at 1 uM by mass spectrometry based pull down assay. The format is cell-based.
Assay [12] concerns the target Adenylyltransferase and sulfurtransferase MOCS3 (Homo sapiens) (UniProt O95396). In words: Binding affinity to MOCS3 in human NCI-H358 cells at 1 uM by mass spectrometry based pull down assay. Type of assay: cell-based.
The target of assay [13] is Platelet-derived growth factor receptor alpha (Homo sapiens) (UniProt P16234). Nature of the assay: Inhibition of human PDGFRA (575 to 1002 residues) expressed in mammalian expression system assessed as enzyme activity at 10 uM by KINOMEScan assay relative to control. Also noted: scale not given: the % may be the effect or the level left. In short, it runs like this: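 In vitro ATP-site competition binding assay across a panel of 456 kinases, with compound tested at 1 and 10 μM.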
Sequence of Platelet-derived growth factor receptor alpha (Homo sapiens) (P16234 whole entry, the tested form may be a part): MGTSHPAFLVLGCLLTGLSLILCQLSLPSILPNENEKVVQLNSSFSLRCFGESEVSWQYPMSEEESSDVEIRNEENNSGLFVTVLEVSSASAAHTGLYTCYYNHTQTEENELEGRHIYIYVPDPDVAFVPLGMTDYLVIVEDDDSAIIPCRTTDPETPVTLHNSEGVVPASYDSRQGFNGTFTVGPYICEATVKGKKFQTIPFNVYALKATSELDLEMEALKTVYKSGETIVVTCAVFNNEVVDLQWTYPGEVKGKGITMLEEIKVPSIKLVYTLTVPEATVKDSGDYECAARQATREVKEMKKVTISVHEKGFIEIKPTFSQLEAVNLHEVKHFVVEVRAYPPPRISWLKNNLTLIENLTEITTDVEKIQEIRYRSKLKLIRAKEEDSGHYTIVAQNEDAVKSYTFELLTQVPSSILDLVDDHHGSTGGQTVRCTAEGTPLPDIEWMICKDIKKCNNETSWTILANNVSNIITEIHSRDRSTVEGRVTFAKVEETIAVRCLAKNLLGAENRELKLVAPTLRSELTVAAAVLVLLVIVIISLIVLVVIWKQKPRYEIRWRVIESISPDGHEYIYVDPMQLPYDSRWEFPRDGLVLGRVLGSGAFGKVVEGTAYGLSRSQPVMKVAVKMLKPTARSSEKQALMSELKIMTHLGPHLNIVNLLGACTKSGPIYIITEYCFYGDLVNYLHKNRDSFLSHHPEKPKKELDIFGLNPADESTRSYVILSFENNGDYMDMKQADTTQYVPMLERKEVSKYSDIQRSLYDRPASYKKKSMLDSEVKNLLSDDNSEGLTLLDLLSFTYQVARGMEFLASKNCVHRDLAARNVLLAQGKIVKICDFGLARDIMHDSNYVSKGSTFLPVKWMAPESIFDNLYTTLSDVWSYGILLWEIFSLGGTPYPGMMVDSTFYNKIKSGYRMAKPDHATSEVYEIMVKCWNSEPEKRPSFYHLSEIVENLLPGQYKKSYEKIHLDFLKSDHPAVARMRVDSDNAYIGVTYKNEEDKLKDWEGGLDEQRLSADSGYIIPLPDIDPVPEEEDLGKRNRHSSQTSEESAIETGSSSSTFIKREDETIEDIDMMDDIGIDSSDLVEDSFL

Sequence of Protein arginine N-methyltransferase 5 (Homo sapiens) (O14744 whole entry): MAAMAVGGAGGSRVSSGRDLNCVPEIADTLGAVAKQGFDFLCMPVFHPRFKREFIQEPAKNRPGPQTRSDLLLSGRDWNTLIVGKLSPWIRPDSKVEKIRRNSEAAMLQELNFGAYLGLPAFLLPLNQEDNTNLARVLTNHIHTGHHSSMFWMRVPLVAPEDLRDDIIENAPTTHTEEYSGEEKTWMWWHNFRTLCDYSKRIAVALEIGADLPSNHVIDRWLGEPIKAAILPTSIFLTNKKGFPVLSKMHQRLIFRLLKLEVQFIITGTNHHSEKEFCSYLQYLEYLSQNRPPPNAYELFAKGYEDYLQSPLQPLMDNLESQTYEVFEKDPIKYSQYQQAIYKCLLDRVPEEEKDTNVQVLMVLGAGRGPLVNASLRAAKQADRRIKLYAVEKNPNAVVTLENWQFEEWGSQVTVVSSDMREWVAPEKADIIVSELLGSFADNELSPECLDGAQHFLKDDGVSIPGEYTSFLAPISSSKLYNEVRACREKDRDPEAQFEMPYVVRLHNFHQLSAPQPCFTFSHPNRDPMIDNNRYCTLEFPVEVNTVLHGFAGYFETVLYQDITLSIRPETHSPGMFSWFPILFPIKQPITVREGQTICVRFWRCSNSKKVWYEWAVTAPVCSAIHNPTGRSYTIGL
Sequence of Heterogeneous nuclear ribonucleoproteins A2/B1 (Homo sapiens) (P22626 whole entry): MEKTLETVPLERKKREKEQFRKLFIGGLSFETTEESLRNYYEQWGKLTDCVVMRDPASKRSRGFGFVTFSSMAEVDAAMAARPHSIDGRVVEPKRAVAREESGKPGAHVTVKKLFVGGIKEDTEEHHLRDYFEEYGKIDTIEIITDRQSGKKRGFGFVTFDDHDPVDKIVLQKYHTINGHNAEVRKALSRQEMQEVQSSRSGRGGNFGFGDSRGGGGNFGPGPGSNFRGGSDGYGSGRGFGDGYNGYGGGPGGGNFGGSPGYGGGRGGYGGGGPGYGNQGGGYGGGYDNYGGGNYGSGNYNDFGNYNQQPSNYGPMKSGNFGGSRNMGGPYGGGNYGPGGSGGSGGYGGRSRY
Sequence of Y-box-binding protein 3 (Homo sapiens) (P16989 whole entry): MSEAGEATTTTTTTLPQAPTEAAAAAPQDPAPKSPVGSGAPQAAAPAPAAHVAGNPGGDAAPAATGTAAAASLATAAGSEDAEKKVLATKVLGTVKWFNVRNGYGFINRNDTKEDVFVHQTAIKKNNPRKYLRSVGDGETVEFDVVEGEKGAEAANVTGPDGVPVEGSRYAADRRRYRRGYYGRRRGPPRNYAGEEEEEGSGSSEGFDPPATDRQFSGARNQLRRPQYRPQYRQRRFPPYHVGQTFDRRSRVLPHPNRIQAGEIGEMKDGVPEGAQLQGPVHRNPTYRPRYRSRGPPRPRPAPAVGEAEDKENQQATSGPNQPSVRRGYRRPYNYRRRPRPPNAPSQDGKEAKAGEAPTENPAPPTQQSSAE
Sequence of Protein phosphatase 1G (Homo sapiens) (O15355 whole entry): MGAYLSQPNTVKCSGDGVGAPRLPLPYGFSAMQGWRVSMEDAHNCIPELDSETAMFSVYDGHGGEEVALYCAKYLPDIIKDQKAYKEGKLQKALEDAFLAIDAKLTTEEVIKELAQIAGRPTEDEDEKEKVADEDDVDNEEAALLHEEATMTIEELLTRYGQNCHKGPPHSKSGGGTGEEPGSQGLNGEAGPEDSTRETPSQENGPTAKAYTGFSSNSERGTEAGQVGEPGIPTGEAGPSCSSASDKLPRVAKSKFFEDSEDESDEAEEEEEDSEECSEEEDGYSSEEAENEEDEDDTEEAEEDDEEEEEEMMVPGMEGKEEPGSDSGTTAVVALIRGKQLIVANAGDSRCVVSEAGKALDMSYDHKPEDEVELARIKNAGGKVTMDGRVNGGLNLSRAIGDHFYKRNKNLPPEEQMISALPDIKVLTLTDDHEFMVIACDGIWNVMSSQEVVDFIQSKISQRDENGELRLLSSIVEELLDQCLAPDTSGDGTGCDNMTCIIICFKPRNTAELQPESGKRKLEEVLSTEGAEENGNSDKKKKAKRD
Sequence of Adenylyltransferase and sulfurtransferase MOCS3 (Homo sapiens) (O95396 whole entry, the tested form may be a part): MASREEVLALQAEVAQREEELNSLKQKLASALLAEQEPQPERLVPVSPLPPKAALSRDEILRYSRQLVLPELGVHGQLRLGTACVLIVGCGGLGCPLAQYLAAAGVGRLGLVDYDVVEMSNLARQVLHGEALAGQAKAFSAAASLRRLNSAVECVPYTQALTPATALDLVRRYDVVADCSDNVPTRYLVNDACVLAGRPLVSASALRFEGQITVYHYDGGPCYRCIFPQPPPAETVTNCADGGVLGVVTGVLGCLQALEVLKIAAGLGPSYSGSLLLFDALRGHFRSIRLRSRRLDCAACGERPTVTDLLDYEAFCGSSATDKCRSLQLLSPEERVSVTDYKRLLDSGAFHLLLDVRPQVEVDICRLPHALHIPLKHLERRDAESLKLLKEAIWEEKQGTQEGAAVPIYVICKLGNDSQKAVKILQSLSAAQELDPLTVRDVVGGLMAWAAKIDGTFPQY
Sequence of Membrane-associated progesterone receptor component 1 (Homo sapiens) (O00264 whole entry): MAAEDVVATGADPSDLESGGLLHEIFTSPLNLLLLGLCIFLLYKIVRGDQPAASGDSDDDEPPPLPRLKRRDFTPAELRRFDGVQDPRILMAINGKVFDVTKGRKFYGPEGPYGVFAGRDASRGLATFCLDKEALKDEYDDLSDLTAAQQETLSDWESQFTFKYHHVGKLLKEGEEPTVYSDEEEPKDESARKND

What is called IC50 is the concentration needed to halve the response being measured. For `C=CC(=O)Nc1ccccc1Nc1nc(Nc2ccc(N3CCN(CCOCCOCCOCCNC(=O)CCCC[C@@H]4SC[C@@H]5NC(=O)N[C@@H]54)CC3)cc2)ncc1Cl`, the outcome in assay [1], in assay [2], in assay [3], in assay [4], in assay [6] and in assay [7] was Active. Moreover, the outcome in [8], in assay [9], in assay [10], in assay [11] and in assay [12] was Active. In assay [5], the half-maximal inhibitory concentration (IC50) was 33 nM.
`COc1cc(O)c2c(c1)/C=C/C[C@H](O)[C@H](O)C(=O)/C=C\C[C@H](C)OC2=O`: the Activity in assay [13] was determined as 1.4%.
